Calls of active or inactive are those of the source. The rule behind the calls is not given here.

Chain of Histamine receptor H3 (Q865E1 whole entry): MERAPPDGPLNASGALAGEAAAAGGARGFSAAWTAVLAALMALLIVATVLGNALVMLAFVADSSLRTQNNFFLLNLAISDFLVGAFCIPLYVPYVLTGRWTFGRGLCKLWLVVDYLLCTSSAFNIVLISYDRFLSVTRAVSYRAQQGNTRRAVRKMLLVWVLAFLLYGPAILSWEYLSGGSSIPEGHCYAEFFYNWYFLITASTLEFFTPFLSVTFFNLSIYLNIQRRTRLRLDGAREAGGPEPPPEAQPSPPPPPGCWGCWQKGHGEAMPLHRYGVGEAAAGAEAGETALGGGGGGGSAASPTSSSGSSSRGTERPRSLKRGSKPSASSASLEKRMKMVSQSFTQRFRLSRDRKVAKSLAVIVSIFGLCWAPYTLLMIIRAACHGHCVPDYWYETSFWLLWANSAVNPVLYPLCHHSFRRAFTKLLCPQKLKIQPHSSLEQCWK

The subject of one data set is Rattus norvegicus. The data set can be described thus: Antidepression-like activity in rat assessed as decrease in immobility time at 60 mg/kg, po by forced swimming test. It is filed as functional, organism-based. Further details: dose 60 mg/kg. The gist of the method:
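Rat forced-swim test, immobility time as read-out. Test agent given po in MC/0.6% + H2O at 1, 3 and 10 mg/kg; imipramine reference at 60 mg/kg po.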
Turning to `CN(C)CCCN1c2ccccc2CCc2ccccc21`, the outcome was Active.

Test system in the next data set: not listed separately
Put plainly: Dissociation constant, pKa of the compound. It is filed as physicochemical.
For orientation: pKa means the negative logarithm of the acid dissociation constant. Turning to `Cc1nc(N2CC[C@H](N3CCC[C@@H]3C)C2)ccc1NS(=O)(=O)c1ccc(F)c(F)c1`, the pKa stood at 10. Same read-out and setting: then `Cc1cc(N2CC[C@H](N3CCC[C@@H]3C)C2)ccc1NC(=O)c1cc(F)ccc1C`, with 10.1; and `Cc1cccc(C(=O)Nc2ccc(N3CC[C@H](N4CCC[C@@H]4C)C3)cc2C)n1`, with 10.1; and `Cc1cc(N2CC[C@H](N3CCC[C@@H]3C)C2)ccc1NC(=O)c1cc(C)n(C)n1`, with 10.1. Same read-out and setting: then `Cc1cc(C(=O)Nc2ccc(N3CC[C@H](N4CCC[C@@H]4C)C3)cc2C)n[nH]1`, with 12.1; and `Cc1nc(N2CC[C@H](N3CCC[C@@H]3C)C2)ccc1NC(=O)Cc1ccccc1`, with 9.9. On the same count and under the same terms, then `Cc1cc(N2CC[C@H](N3CCC[C@@H]3C)C2)ccc1NC(=O)c1ccoc1`, with 10.1; and `Cc1nc(N2CC[C@H](N3CCC[C@@H]3C)C2)ccc1NC(=O)c1cccc2ccccc12`, with 9.9. `Cc1nc(N2CC[C@H](N3CCC[C@@H]3C)C2)ccc1NC(=O)c1ccccc1` showed a pKa of 9.9. Still for that read-out and setting: as for `Cc1nc(C(=O)Nc2ccc(N3CC[C@H](N4CCC[C@@H]4C)C3)cc2C)co1`, the figure is 10.1; as for `Cc1cc(C(=O)Nc2ccc(N3CC[C@H](N4CCC[C@@H]4C)C3)cc2C)on1`, 10.1. Same read-out and setting: as for `Cc1cc(N2CC[C@H](N3CCC[C@@H]3C)C2)ccc1NC(=O)c1ccco1`, the figure is 10.1.

The next data set addresses Histamine receptor H3 (Macaca mulatta, UniProt Q865E1). Put plainly: Displacement of [3H]N-alpha-methylhistamine from recombinant rhesus monkey histamine H3 receptor transfected in CHO cells after 1 hr by scintillation counting analysis. It is filed as cell-based. The gist of the method:
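Membranes from CHO cells stably expressing recombinant rhesus monkey H3 receptor; displacement of [3H]N-α-methyl-histamine, reported as Ki.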
(Loss of bound radioactivity is the signal in a displacement assay; it reports binding, not function.)
The term Ki denotes the equilibrium dissociation constant of an inhibitor or competing ligand from its target. Take `Cc1cccc(C(=O)Nc2ccc(N3CC[C@H](N4CCC[C@@H]4C)C3)cc2C)n1`: the Ki was found to be 1.4 nM. The same measure, in the same setting: then `Cc1nc(N2CC[C@H](N3CCC[C@@H]3C)C2)ccc1NC(=O)c1ccccc1`, with 3 nM.
